Results taken from ChEMBL document CHEMBL1148329, “Synthesis and structure-activity studies on N-[5-(1H-imidazol-4-yl)-5,6,7,8-tetrahydro-1-naphthalenyl]methanesulfonamide, an imidazole-containing alpha(1A)-adrenoceptor agonist” (J Med Chem, 2004).

Experiments:
[1] = Selectivity is ratio of efficacy of alpha-2A to that of alpha1A adrenoceptor; assay type: functional
[2] = target: Alpha adrenergic receptor 1A and 1B (Rattus norvegicus) (UniProt P15823+P43140); test: Selectivity is ratio of pKi (binding affinity) of alpha-1B receptor to that of alpha-1A receptor.; assay type: protein assay
[3] = target: T1, Alpha-1A adrenergic receptor (Oryctolagus cuniculus) (UniProt O02824); test: Functional agonism of the compounds to constrict tissue containing the alpha-1A adrenergic receptor in rabbit urethra; assay type: tissue-based
T1 sequence (whole entry): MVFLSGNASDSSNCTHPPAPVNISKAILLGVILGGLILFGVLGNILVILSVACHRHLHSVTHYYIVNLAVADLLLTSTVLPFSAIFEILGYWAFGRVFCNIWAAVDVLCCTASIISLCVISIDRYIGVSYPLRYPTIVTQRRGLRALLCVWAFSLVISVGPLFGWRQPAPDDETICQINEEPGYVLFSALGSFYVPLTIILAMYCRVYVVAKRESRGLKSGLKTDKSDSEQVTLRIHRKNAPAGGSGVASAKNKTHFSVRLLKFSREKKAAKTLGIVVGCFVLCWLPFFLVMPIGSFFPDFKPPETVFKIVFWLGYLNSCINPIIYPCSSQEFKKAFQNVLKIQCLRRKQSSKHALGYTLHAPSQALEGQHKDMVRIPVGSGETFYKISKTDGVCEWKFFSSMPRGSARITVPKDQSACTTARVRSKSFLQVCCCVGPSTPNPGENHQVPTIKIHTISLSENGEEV
Method in brief: (§1)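 α1-agonist dose–response curves in isolated tissue: rabbit urethra (α1A), rat spleen (α1B), rat aorta (α1D). Agonist potency and efficacy read from the concentration–response curves.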

Canis familiaris [4] = species: Canis familiaris; test: Ratio of MAP ED delta20 to that of IUP ED delta5
Canis familiaris [5] = test: Uroselectivity was determined by measuring effective dose required for 20 mmHg increase of mean arterial pressure (MAP) in vivo in dog; assay type: functional, Canis lupus familiaris, Artery
Method in brief: (§2)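 Dog model recording intraurethral pressure (IUP) and mean arterial pressure (MAP) simultaneously. Increasing iv doses given, maximal effect of each dose taken. Doses giving a 5 mmHg rise in IUP (ED Δ5) or 20 mmHg rise in MAP (ED Δ20) were calculated, in nmol/kg ± SEM, n ≥ 4 (2 or 3 where footnoted).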

[6] = target: Alpha adrenergic receptor 1A and 1D (Rattus norvegicus) (UniProt P23944+P43140); test: Selectivity is ratio of pKi (binding affinity) of Alpha-1D to that of alpha1A; assay type: protein assay
[7] = target: T2, Alpha-2A adrenergic receptor (Rattus norvegicus) (UniProt P22909); test: Functional agonism to constrict tissue containing alpha-2A adrenergic receptor in rat prostatic vas deferens; assay type: tissue-based
T2 sequence (whole entry): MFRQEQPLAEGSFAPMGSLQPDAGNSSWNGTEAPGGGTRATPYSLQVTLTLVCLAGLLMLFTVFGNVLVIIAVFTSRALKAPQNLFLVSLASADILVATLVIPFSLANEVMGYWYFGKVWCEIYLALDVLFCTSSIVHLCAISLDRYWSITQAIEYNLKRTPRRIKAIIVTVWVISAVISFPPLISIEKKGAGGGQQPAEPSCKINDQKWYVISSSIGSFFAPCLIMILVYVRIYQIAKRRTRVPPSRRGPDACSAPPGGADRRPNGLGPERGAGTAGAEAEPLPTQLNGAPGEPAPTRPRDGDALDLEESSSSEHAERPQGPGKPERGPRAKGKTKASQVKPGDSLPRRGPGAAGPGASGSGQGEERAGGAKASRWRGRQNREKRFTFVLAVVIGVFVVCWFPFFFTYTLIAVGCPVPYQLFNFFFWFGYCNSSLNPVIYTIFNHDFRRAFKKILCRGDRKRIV

[8] = target: T2, Alpha-2A adrenergic receptor (Rattus norvegicus); test: Efficacy relative to clonidine to constrict tissue containing the alpha-2A adrenergic receptor in rat prostatic vas deferens
[9] = target: T3, Alpha-1D adrenergic receptor (Rattus norvegicus, UniProt P23944); test: In vitro binding affinity towards alpha-1D adrenergic receptor of rat clone in radioligand binding assay
T3 sequence (P23944 whole entry): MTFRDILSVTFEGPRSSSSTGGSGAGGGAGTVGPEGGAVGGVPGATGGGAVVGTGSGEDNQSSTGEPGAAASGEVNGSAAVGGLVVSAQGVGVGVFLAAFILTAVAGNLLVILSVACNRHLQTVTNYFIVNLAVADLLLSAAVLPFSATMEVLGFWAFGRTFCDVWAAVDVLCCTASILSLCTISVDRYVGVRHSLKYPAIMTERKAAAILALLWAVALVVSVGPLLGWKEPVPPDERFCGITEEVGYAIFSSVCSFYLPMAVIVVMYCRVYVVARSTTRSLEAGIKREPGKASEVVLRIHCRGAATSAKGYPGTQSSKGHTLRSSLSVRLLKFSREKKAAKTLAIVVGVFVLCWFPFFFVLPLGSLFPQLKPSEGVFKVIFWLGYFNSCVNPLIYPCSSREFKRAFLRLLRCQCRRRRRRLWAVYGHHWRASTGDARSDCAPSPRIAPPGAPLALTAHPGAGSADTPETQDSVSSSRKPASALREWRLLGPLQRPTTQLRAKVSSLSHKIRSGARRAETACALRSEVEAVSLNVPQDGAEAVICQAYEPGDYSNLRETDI
Method in brief: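 Radioligand binding at α1 subtypes: α1A from rat submaxillary gland, α1B hamster clone, α1D rat clone. Run essentially per an earlier method.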

Canis familiaris [10] = test: Uroselectivity was determined by measuring effective dose required for 5 mmHg increase of intraurethral pressure (IUP) in vivo in dog; assay type: functional, Canis lupus familiaris; method in brief: as §2
[11] = target: T4, Alpha-1B adrenergic receptor (Rattus norvegicus) (UniProt P15823); test: Efficacy relative to phenylephrine (PE) constriction of rat spleen containing alpha-1B adrenergic receptor; assay type: functional, tissue-based; method in brief: as §1
T4 sequence (whole entry): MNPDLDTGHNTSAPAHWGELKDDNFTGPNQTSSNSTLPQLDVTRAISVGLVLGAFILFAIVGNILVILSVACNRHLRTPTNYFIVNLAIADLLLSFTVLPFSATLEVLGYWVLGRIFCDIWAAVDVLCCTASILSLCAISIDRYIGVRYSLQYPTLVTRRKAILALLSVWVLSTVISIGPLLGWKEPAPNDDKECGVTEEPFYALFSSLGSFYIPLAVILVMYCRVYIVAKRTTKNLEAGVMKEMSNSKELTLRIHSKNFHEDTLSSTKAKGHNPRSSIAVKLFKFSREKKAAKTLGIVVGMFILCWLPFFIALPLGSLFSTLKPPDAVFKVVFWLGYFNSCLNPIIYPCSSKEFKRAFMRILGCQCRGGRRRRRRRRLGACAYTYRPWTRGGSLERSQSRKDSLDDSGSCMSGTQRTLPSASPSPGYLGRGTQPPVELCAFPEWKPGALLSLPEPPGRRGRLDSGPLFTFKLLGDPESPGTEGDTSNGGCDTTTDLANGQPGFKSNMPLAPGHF

Sequence of Alpha adrenergic receptor 1A and 1B (Rattus norvegicus) (P43140 whole entry, looked up, one chain of several): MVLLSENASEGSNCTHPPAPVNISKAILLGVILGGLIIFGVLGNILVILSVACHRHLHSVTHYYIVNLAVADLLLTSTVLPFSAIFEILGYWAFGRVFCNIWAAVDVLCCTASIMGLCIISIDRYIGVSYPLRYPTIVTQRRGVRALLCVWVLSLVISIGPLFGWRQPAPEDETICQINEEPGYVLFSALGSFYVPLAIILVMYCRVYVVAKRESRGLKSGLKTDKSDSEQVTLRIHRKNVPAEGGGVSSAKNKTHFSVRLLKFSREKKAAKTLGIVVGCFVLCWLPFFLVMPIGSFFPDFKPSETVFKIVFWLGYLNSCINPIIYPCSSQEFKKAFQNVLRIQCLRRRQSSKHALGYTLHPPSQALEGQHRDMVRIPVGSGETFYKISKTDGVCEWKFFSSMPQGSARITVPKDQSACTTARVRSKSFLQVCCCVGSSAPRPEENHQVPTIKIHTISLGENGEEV

SMILES	Selectivity [1]	Selectivity [2]	pD2 [3]	Ratio (Canis familiaris [4])	ED delta20 (Canis familiaris [5])	Selectivity [6]	pD2 [7]	Efficacy [8]	Ki [9]	ED delta5 (Canis familiaris [10])	Efficacy [11]
CN(c1cccc2c1CCCC2c1c[nH]cn1)S(C)(=O)=O (centres undefined)	0.12	> 50	6.16	2.5	225.3 nM/kg	3	7.08	100%			
CC(N)C(O)c1ccccc1 (centres undefined) [PHENYLPROPANOLAMINE]	0.03	1	3.63	0.4	330 nM/kg	1		85%	8.51 µM	1100 nM/kg	34%
O=C(Nc1cccc2c1CCCC2c1c[nH]cn1)C(F)(F)F (centres undefined)	0.1	60	6.28	1.1	216 nM/kg	20	7.14	100%		188 nM/kg	19%
O=S(=O)(CC(F)(F)F)Nc1cccc2c1CCCC2c1c[nH]cn1 (single isomer, unassigned; (+))	0.14	> 80	5.73	3	450 nM/kg	> 80	6.59	100%	> 10 µM	156 nM/kg	
COc1ccc(OC)c(C(O)CN)c1 (centres undefined) [DESGLYMIDODRINE]	0.001	3	5.15	1.3	250 nM/kg	0.8	8.23	20%	1.66 µM	205 nM/kg	68%
